From ChEMBL document CHEMBL2390936, “Phosphonic analogues of glutamic acid as irreversible inhibitors of Staphylococcus aureus endoproteinase GluC: an efficient synthesis and inhibition of the human IgG degradation” (Bioorg Med Chem Lett, 2013)
pKi: −log10 of the molar value. Activity calls are given as the source filed them. The calls are words filed in the database; no cut-off is given here.

What was measured:
[1] = biological target: T1, Serine protease SplB (Staphylococcus aureus) (UniProt Q53781); assay: Inhibition of Staphylococcus aureus SplB protease using Ac-Trp-Glu-Leu-Gln-ACC as substrate at 200 uM after 30 mins
T1 sequence (whole entry): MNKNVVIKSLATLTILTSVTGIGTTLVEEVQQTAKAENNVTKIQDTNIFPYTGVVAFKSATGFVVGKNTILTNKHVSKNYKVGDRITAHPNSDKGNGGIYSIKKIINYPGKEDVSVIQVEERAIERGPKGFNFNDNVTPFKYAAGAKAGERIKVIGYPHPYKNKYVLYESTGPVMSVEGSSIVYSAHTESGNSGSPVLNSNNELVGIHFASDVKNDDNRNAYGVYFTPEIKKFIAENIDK
Method in brief: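 SplB protease (100 nM, recombinant, expressed and purified in-house) in 0.1 M Tris–HCl, 0.01% Triton X-100, pH 7.6, 37 °C. Fluorogenic substrate Ac-Trp-Glu-Leu-Gln-ACC (Ex 355/Em 460 nm). Enzyme added last to substrate plus inhibitor. Percentage inhibition read after 30 min of kinetic measurement with inhibitor at 200 µM.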

Glutamyl endopeptidase = Glutamyl endopeptidase (Staphylococcus aureus, UniProt P0C1U8); assay: Inhibition of Staphylococcus aureus endoproteinase GluC using Ac-Phe-Leu-Glu-ACC as substrate after 30 mins
Sequence of Glutamyl endopeptidase (P0C1U8 whole entry): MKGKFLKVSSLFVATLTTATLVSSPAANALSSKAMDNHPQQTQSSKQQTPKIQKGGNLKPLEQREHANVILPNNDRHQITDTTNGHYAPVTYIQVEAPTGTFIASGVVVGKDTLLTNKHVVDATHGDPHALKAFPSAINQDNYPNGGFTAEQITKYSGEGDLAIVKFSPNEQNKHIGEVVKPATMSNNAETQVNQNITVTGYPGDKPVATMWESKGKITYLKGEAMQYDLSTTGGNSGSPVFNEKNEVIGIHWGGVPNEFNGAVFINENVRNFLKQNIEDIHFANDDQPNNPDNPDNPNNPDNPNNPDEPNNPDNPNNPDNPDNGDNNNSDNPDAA
Method in brief: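 V8 protease (75 nM, commercial) in 0.1 M Tris–HCl, 0.05% Tween 20, pH 7.8, 37 °C. Fluorogenic substrate Ac-Phe-Leu-Glu-ACC (Ex 355/Em 460 nm). Enzyme added to substrate plus inhibitor, with [E]0 below [I]0. Observed inhibition rate constants taken from progress curves, giving k2/Ki and Ki.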

[2] = biological target: Glutamyl endopeptidase (Staphylococcus aureus) (UniProt P0C1U8); assay: Inhibition of Staphylococcus aureus endoproteinase GluC-mediated human IgG degradation at 100 uM preincubated 1 hr prior to human IgG degradation addition measured after 24 hrs
Sequence of Glutamyl endopeptidase (Staphylococcus aureus) (P0C1U8 whole entry, the tested form may be a part): as the sequence (P0C1U8 whole entry) above
Method in brief: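 V8 protease (final 1 µM) pre-incubated 1 h at 37 °C with inhibitor (final 100 µM). Human IgG (final 160 µg/ml) then added and incubated 24 h at 37 °C. DMSO-only control. Fragments separated by gel and visualised by silver staining.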

Staphylococcus aureus = assay: Antibacterial activity against Staphylococcus aureus ATCC […] after 4 to 24 hrs; assay type: functional, organism-based
[3] = biological target: Glutamyl endopeptidase (Staphylococcus aureus) (UniProt P0C1U8); assay: Inhibition of Staphylococcus aureus endoproteinase GluC using Ac-Phe-Leu-Glu-ACC as substrate at 200 uM after 30 mins
Method in brief: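 V8 protease (75 nM) in 0.1 M Tris–HCl, 0.05% Tween 20, pH 7.8, 37 °C, with fluorogenic Ac-Phe-Leu-Glu-ACC (Ex 355/Em 460 nm). Enzyme added last to substrate plus inhibitor. Percentage inhibition recorded after 30 min of kinetic measurement at 200 µM inhibitor.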

Molecule: CC(C)C[C@H](NC(=O)OC(C)(C)C)C(=O)NC(CCC(=O)O)P(=O)(Oc1ccccc1)Oc1ccccc1 (mixture of isomers)
- inhibition [1]: 0%
- pKi (Glutamyl endopeptidase): 5.11

Molecule: CC(C)[C@H](NC(=O)OC(C)(C)C)C(=O)NC(CCC(=O)O)P(=O)(Oc1ccccc1)Oc1ccccc1 (mixture of isomers)
- inhibition [1]: 0%
- pKi (Glutamyl endopeptidase): 4.63

Molecule: CC(C)C[C@H](NC(=O)[C@H](Cc1ccccc1)NC(=O)OC(C)(C)C)C(=O)NC(CCC(=O)O)P(=O)(Oc1ccccc1)Oc1ccccc1 (mixture of isomers)
- inhibition [2]: Active
- inhibition [1]: 0%
- inhibition (Staphylococcus aureus): inactive
- pKi (Glutamyl endopeptidase): 5.21

Molecule: CC(C)C[C@H](NC(=O)[C@H](CCC(=O)O)NC(=O)OC(C)(C)C)C(=O)NC(CCC(=O)O)P(=O)(Oc1ccccc1)Oc1ccccc1 (mixture of isomers)
- inhibition [1]: 0%
- pKi (Glutamyl endopeptidase): 5.02

Molecule: C[C@H](NC(=O)[C@H](Cc1ccccc1)NC(=O)OC(C)(C)C)C(=O)NC(CCC(=O)O)P(=O)(Oc1ccccc1)Oc1ccccc1 (mixture of isomers)
- inhibition [1]: 0%
- pKi (Glutamyl endopeptidase): 5.03

Molecule: C[C@H](NC(=O)[C@H](CCC(=O)O)NC(=O)OC(C)(C)C)C(=O)NC(CCC(=O)O)P(=O)(Oc1ccccc1)Oc1ccccc1 (mixture of isomers)
- inhibition [1]: 0%
- pKi (Glutamyl endopeptidase): 4.89

Molecule: CC(C)[C@H](NC(=O)[C@H](Cc1ccccc1)NC(=O)OC(C)(C)C)C(=O)NC(CCC(=O)O)P(=O)(Oc1ccccc1)Oc1ccccc1 (mixture of isomers)
- inhibition [1]: 0%
- pKi (Glutamyl endopeptidase): 5.09

Molecule: CC(C)[C@H](NC(=O)[C@H](CCC(=O)O)NC(=O)OC(C)(C)C)C(=O)NC(CCC(=O)O)P(=O)(Oc1ccccc1)Oc1ccccc1 (mixture of isomers)
- inhibition [1]: 0%
- pKi (Glutamyl endopeptidase): 5.00

Molecule: CC(C)C[C@H](NC(=O)[C@H](CC(=O)O)NC(=O)OC(C)(C)C)C(=O)NC(CCC(=O)O)P(=O)(Oc1ccccc1)Oc1ccccc1 (mixture of isomers)
- inhibition [1]: 0%
- inhibition [3]: 41%

Molecule: CC(C)C[C@H](NC(=O)[C@H](CCC(=O)O)NC(=O)OC(C)(C)C)C(=O)NC(CCC(N)=O)P(=O)(Oc1ccccc1)Oc1ccccc1 (mixture of isomers)
- inhibition [3]: 0%

Molecule: CC(C)[C@H](NC(=O)[C@H](CC(=O)O)NC(=O)OC(C)(C)C)C(=O)NC(CCC(=O)O)P(=O)(Oc1ccccc1)Oc1ccccc1 (mixture of isomers)
- inhibition [1]: 0%
- inhibition [3]: 50%

Molecule: C[C@H](NC(=O)OC(C)(C)C)C(=O)NC(CCC(=O)O)P(=O)(Oc1ccccc1)Oc1ccccc1 (mixture of isomers)
- inhibition [1]: 0%
- inhibition [3]: 39%

Molecule: C[C@H](NC(=O)[C@H](CC(=O)O)NC(=O)OC(C)(C)C)C(=O)NC(CCC(=O)O)P(=O)(Oc1ccccc1)Oc1ccccc1 (mixture of isomers)
- inhibition [1]: 0%
- inhibition [3]: 26%

Molecule: O=C(O)CCC(NC(=O)OCc1ccccc1)P(=O)(Oc1ccccc1)Oc1ccccc1 (racemic)
- inhibition [1]: 0%
- pKi (Glutamyl endopeptidase): 5.09

Molecule: CC(=O)NC(CCC(=O)O)P(=O)(Oc1ccccc1)Oc1ccccc1 (racemic)
- inhibition [1]: 0%
- pKi (Glutamyl endopeptidase): 4.96

Molecule: GENTAMICIN
- MIC (Staphylococcus aureus): 2 µg/mL
